A selection: hits, their analogues and other compounds. The true share with any hit is near 27%.
Cav32 inh: Cav3.2 calcium influx blockers – cell-based, Fluo-4 calcium fluorescence, FDSS, MLSMR library, primary screen | B-score at 10 µM | actives 4% (n = 100,000) | Cav3.2-expressing cells; active compounds read low | Voltage-dependent T-type calcium channel subunit alpha-1H (Homo sapiens), O95180 | AID 449739, 2010;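 active = single-dose well whose peak fluorescence ratio is a statistical outlier from its plate by either plate-standardised score or position-corrected B-score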
CYP2C19 activ: human CYP2C19 activators, primary screen, biochemical, luminescence. 96,000 tested, under 10 active. Cytochrome P450 2C19 (Homo sapiens), P33261. AID 1025, 2008. activation factor at 5 µM. recombinant CYP2C19, luciferin-H EGE luminescence; active compounds read high; 0 = fully inhibited enzyme, 1 = untreated enzyme;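 active = activation factor of at least 2 at 5 µM in the primary screen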
CYP2C19 inh: blockers of cytochrome P450 2C19 activity – biochemical, luminescence, ADME assay, primary screen. inhibition, % at 5 µM. P33261. CYP2C19 Supersomes, luciferin-H EGE luminescence, 30 min. actives 21% (n = 96,000);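 active = CYP2C19 inhibition above a set limit at 5 µM in the primary screen, cut at about 50% in these data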
CYP2C9 act: human CYP2C9 activators, primary screen, biochemical, luminescence; Cytochrome P450 2C9 (Homo sapiens), P11712; recombinant CYP2C9, luciferin-H conversion; active compounds read high; factor 1 = untreated enzyme, 0 = blocked; activation factor at 5 µM; actives 1.4% (n = 96,000); AID 1024, 2008;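 active = activation factor of 2 or more for CYP2C9 at a 5 µM dose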
Target sequence (P11712 whole entry, looked up): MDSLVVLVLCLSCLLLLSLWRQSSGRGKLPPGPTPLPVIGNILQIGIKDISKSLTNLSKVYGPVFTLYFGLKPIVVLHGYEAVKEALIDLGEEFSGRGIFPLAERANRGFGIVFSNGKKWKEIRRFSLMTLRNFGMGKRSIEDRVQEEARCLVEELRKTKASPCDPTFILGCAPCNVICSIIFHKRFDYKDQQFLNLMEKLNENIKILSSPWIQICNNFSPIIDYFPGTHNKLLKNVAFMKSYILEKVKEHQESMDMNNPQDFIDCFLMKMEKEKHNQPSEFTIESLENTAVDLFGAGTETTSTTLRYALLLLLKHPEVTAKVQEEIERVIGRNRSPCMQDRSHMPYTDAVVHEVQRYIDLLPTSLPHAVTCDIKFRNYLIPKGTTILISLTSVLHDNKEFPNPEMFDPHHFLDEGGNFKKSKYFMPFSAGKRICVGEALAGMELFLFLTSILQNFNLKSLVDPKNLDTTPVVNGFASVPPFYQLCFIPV
HIV Rev-RRE inh: HIV-1 Rev-RRE binding inhibitors, primary screen, biochemical, FRET, protein-RNA interaction | P05866 | Rev peptide-RRE RNA binding | inhibition, % at 8 µM | actives 0.79% (n = 97,000);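 active = inhibition above the screen-wide mean plus 3 SD, cut at about 35% in these data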
Target sequence (P05866 whole entry, looked up): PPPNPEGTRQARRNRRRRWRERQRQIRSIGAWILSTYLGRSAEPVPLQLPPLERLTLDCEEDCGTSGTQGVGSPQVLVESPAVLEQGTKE
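Probe or stimulus: fluorescein-Rev peptide as binding partner; assay system: Cy5-tagged RRE RNA duplex with fluorescein-tagged Rev peptide; timing: 5 min compound–RNA preincubation, then 15 min with peptide, 25 °C; medium: HEPES pH 7.5 buffer with KCl, MgCl2, NaCl and EDTA; signal: fluorescein-to-Cy5 FRET, 480 nm excitation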
CYP2C9 inh: blockers of cytochrome P450 2C9 activity – biochemical, luminescence, ADME assay, primary screen; P11712; CYP2C9 Supersomes, luciferin-H conversion; inhibition, % at 5 µM; actives 20% (n = 96,000); AID 777, 2007;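 active = blocking of liver enzyme CYP2C9 beyond about 50% at 5 µM, limit read from the data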
Hits are given with their value; 0 = inactive; - = not tested or not shown.

SMILES	Cav32 inh	CYP2C19 activ	CYP2C19 inh	CYP2C9 act	HIV Rev-RRE inh	CYP2C9 inh
CCNc1nc(NC(C)C)nc(N(C#N)CCOc2ccccc2)n1	-5	0	60	0	0	0
CCOC(=O)c1c(CN2CCN(C)CC2)n(C)c2cc(Br)c(OC)cc12	0	0	0	0	-	56
O=C(Oc1ccccc1)c1ccc(COC(=O)c2cnccn2)cc1	0	0	0	0	0	56
CCN1CCCC1CNC(=O)Cn1cccc1C(=O)c1ccccc1C (stereo not given)	0	0	0	0	0	0
c1ccc(OCc2nn3c(-c4ccncc4)nnc3s2)cc1	0	0	99.2	0	-	79.5
Oc1ccc(-c2nc3cnccn3c2Nc2ccc3c(c2)OCCO3)cc1	-	0	98	0	0	96
CC(=O)N1CCN=C1SCc1ccc(Cl)cc1	0	0	0	0	-	0
CCCCOC(=O)C1=C(C)Nc2ncnn2C1c1cc(OC)c(OC)cc1OC (stereo not given)	0	0	0	0	0	0
O=C(CSc1ncc(-c2ccc(F)cc2)[nH]1)N1CCCCC1	0	0	84.5	0	0	0
N#Cc1nc(-c2ccc(Cl)cc2)oc1N1CCCCC1	0	0	0	0	0	0
COCCCNS(=O)(=O)c1ccc2c(c1)OCCO2	-	0	78	0	-	0
O=C1CC(c2ccc(Cl)c(Cl)c2)CC(O)=C1C=NCCN1CCNCC1 (stereo not given)	0	0	0	0	0	0
O=C(COc1ccc(-n2cnnn2)cc1)NC1CCCCC1	0	0	0	0	-	0
CNC(=S)NNC(=O)c1cccn(Cc2cccc(Cl)c2)c1=O	0	0	0	0	0	0
CCCc1nc(SCC(=O)N2CCc3ccccc32)c2c(=O)n(C)c(=O)n(C)c2n1	-	0	0	0	-	50.0
c1ccc(-n2c(Sc3cnccn3)nnc2-c2cccs2)cc1	0	0	71.0	0	0	0
O=C(NCCC(=O)N1CCNC1=O)OCc1ccccc1	0	0	0	0	0	0
COc1ccc(-c2cc(C(=O)N3CCN(C(c4ccccc4)c4ccccc4)CC3)no2)cc1OC	-6.3	0	0	0	0	0
CCN1CCCC1CN=Cc1c(O)n(-c2ccccc2)c(=O)c2ccccc12 (stereo not given)	0	0	0	0	0	0
Cc1ccc(C(=O)COC(=O)CCC(=O)Nc2cc(Cl)ccc2Cl)cc1[N+](=O)[O-]	0	0	0	0	0	0
CC(C)C(NS(=O)(=O)c1ccc2c3c(cccc13)C(=O)N2)C(=O)O (stereo not given)	0	0	0	0	0	0
O=C(OCC(=O)N1CCN(c2ccccc2)CC1)c1ccc2ccccc2n1	0	0	0	2.3	0	0
Cc1ccccc1N/C(=C(/C(Cl)=C(Cl)Cl)[N+](=O)[O-])n1nnc2ccccc21	0	0	0	0	0	0
O=C(NCCCn1ccnc1)c1cccc(S(=O)(=O)N2CCCCCC2)c1	0	0	95.4	0	0	100.1
O=C1CC(Cc2ccccc2)C(=O)N1CCCn1ccnc1 (stereo not given)	-	0	100	0	0	69
SMILES	Cav32 inh	CYP2C19 activ	CYP2C19 inh	CYP2C9 act	HIV Rev-RRE inh	CYP2C9 inh
COc1cccc(O[C@@H]2O[C@@H]3COC(C)(C)O[C@H]3[C@H](O)[C@H]2NC(C)=O)c1	0	-	-	-	0	-
O=C(Nc1cccc(-c2cn3ccsc3n2)c1)c1ccccc1	0	0	59	0	0	85
COC(=O)c1nn(-c2ccccc2)c(Sc2ccc(OC)cc2)c1/C=N/O	0	0	0	0	0	0
Cn1c(SCC(=O)c2cc3ccccc3o2)nnc1-c1ccccc1	0	0	83.8	0	0	68.2
CC(=O)Nc1ccc(N2C(C(C)=O)=NN(c3ccccc3)C2c2cccs2)cc1 (stereo not given)	0	0	0	0	0	0
CCO[C@H]1OC(C(=O)NC2CC2)=C[C@@H](c2csc3ccccc23)[C@@H]1CCCO	0	-	-	-	-	-
Cc1cc(C(=O)NCCCN2CCCC2=O)no1	0	0	0	0	0	0
Cc1onc(-c2ccccc2Cl)c1C(=O)Nc1ccc(-c2nnc3n2CCCCC3)cc1	0	0	0	0	0	0
Cc1ccc(C(C)n2cc(C(=O)NCc3ccncc3)nn2)cc1 (stereo not given)	0	0	0	0	0	89
Cc1c(C(=O)NCC2COc3ccccc3O2)oc2ccc(S(=O)(=O)N(C)C3CCCCC3)cc12 (stereo not given)	-4.3	0	0	0	0	95
Cc1cccc(N2CCN(C(=O)CCCOc3ccccc3)CC2)c1C	-7.7	0	75	0	0	81
COc1cc(OC)cc(C(=O)NCCn2ccc3ccccc32)c1	0	0	78	0	0	0
CC1(C)CCN(Cc2ccccc2)C1CC#N (stereo not given)	0	0	59.7	0	0	0
COC(=O)C1=C(C)NC(=O)NC1c1cc(Cl)ccc1OC (stereo not given)	0	0	0	0	0	0
O=C(/C=C/c1ccc(O)cc1)c1ccc(NC2=C(N3CCCCC3)C(=O)c3ccccc3C2=O)cc1	0	0	69	0	0	0
COCCCNC(=O)C(=O)N/N=C/c1ccc(OCC(=O)Nc2cccc(Cl)c2C)c(OC)c1	0	0	0	0	0	0
CCCCOc1ccc(OCCCN2CCOCC2)cc1	0	-	-	-	-	-
C=C(C)CSc1nc2c(c(=O)[nH]c(=O)n2C)n1Cc1ccccc1	0	-	-	-	-	-
O=C(O)c1cc2cc(F)ccc2[nH]1	0	-	-	-	-	-
Cn1c2c(c(=O)n(C)c1=O)C(C(F)(F)F)(C(F)(F)F)N=C(c1ccccc1Cl)N2	0	0	0	0	0	73.0
CS(=O)(=O)N(CCC(=O)O)Cc1ccccc1	0	0	0	0	0	0
COc1cccc(NC(=O)COC(=O)c2cc(S(=O)(=O)N3CCOCC3)ccc2C)c1	0	0	0	0	0	0
CCOC(=O)c1cccc(-n2c(C)nc3ccccc3c2=O)c1	0	0	0	0	0	0
CCN(CC)S(=O)(=O)c1ccc(S(=O)(=O)N2CCN(C(=O)c3ccco3)CC2)cc1	0	-	-	-	0	-
Cn1cc(S(=O)(=O)N2CCc3ccccc3C2)c(=O)n(C)c1=O	0	0	0	0	0	0
